Experimental data as given in article PMC4721638 (Integrative biology : quantitative biosciences from nano to …, 2015).
[ ]: non-standard residue; d: D form. Ahx = NCCCCCC(=O)O

T1: RHAMM:HA interaction, immobilized recombinant RHAMM (Mus musculus, UniProt Q00547)
T1 sequence (Q00547 with tags, fused parts or gaps): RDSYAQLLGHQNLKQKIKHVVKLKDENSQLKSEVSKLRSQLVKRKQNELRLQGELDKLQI

T2: peptide 2b (VEGEGEEEGEEY)
T2 peptide: Ac-C[Ahx]VEGEGEEEGEEY-NH2

T3: peptide 14b (FTEAESNMNDLV)
T3 peptide: Ac-C[Ahx]FTEAESNMNDLV-NH2

T4: peptide 10b (EEDFGEEAEEEA)
T4 peptide: Ac-C[Ahx]EEDFGEEAEEEA-NH2

B1: Recombinant protein RHAMM-CT (aa. 706–767) (domain or fragment)
chain: T1 sequence (Q00547 with tags, fused parts or gaps)

What was measured:
[1] = target: T1, RHAMM:HA interaction, immobilized recombinant RHAMM; assay: Competitive ELISA, fluorescein-labelled peptides vs HA; format: binding; settings: summary of the competitive ELISA results
PC3MLN4 cells [2] = assay: Cell adhesion on invasion assay substrates; format: cell-based, human; settings: PC3MLN4 on the invasion assay substrates (not shown)
PC3MLN4 cells [3] = assay: Anchorage independent growth; format: cell-based, human
PC3MLN4 cells [4] = assay: Cell invasion assay; format: cell-based, human; settings: 10 µg/mL, 48 hrs, compared to scrambled peptide control
How it was run: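 Gelatin invadopodia assay: PC3MLN4 cells are plated at 50% confluency on Cy3-gelatin-coated chamber slides in growth medium with test peptide or scrambled control peptide (10 µg/mL each). After 48 h, cells are fixed, stained with FITC-phalloidin and DAPI, and imaged by confocal microscopy to assess degradation of the fluorescent matrix.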

[5] = target: T2, peptide 2b (VEGEGEEEGEEY); assay: SPR
[6] = target: T3, peptide 14b (FTEAESNMNDLV); assay: SPR
[7] = target: T4, peptide 10b (EEDFGEEAEEEA); assay: SPR

Molecule	Overall efficiency at competing with HA for binding to RHAMM [1]	Inhibition of cell adhesion (PC3MLN4 cells [2])	Effect on anchorage independent proliferation (PC3MLN4 cells [3])	Inhibition of the ability to degrade collagen (PC3MLN4 cells [4]) [%]	Kd [5] [nM]	Kd [6] [nM]	Kd [7] [nM]
FTEAESNMNDLV [14a]	most efficient at competing with HA	no observed inhibition	marginal effects	80	–	–	–
EAFEDEEEEIDG [12a]	most efficient at competing with HA	–	–	–	–	–	–
B1	–	–	–	–	24	30	32
